# UHRF1 binding: blocks human UHRF1 binding to methylated DNA | Q96T88 | UHRF1 binding to methylated oligo, TR-FRET | inhibition, % at 4.4 µM | 370,000 compounds, 0.75% hits | AID 687016;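 further: UHRF1 SRA domain binding a hemimethylated CpG hairpin DNA probe; 0% = median of test compound wells and 100% = reference inhibitor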
# Beta2AR agonist: activates human beta-2 adrenergic receptor causing internalization | response, % (test concentration not listed) | 340,000 compounds, 0.43% hits | Am2.2-beta2AR cells, FAP receptor internalization, flow cytometry;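 active means response above a set limit, near 3 SD of response in nonfluorescent compounds, cut at about 42% in these data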
# MBD2 DNA inh: inhibitors of human MBD2 binding to methylated oligonucleotide; Q9UBB5; TR-FRET; inhibition, % at 4.4 µM; 370,000 compounds, 0.31% hits; AID 686964; in the data active means inhibition above about 13%
# Target sequence (Q9UBB5 whole entry, looked up): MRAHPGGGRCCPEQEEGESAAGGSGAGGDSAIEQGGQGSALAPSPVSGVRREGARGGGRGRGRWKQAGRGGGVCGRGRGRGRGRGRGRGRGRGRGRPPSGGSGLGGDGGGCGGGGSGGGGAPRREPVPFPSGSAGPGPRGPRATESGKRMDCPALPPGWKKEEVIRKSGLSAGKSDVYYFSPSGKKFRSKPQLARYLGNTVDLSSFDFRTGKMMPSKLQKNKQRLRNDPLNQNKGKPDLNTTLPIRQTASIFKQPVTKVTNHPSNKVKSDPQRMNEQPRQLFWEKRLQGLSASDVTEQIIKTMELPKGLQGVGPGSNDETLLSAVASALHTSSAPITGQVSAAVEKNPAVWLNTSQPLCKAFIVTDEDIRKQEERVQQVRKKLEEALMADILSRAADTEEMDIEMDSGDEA
# Arrestin-AP2 inh: human beta-arrestin and AP2 interaction inhibition; FITC-arrestin peptide / GST-AP2 beads, flow cytometry; AP2 beta2 appendage carries R879A mutation; AID 504490; 340,000 compounds, 0.31% hits; inhibition, % at 10 µM;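 active means inhibition above a set limit, near 3 SD of compounds lacking own fluorescence, cut at about 54% in these data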;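 further: plate controls were DMSO wells for no effect and 5 µM unlabelled arrestin peptide for full effect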
#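 Test system: GST-tagged AP2 beta2-adaptin appendage (R879A) on 4 µm glutathione beads; also added: fluorescein-tagged arrestin peptide at 50 nM final; timing: 12 min plus 1 h, RT; signal: flow cytometry, FL1 (488/535 nm); read-out: percent drop in bead-associated FITC signal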
# Rin1-Abl PPI inh: human Rin1-Abl interaction inhibition; TR-FRET Rin1/Abl binding, biochemical; 360,000 compounds, 0.4% hits; AID 588664; inhibition, % at 7.35 µM; P00519+Q13671; in the data active means inhibition above about 5%, passing the limit was not always enough
# ABHD5 PLIN5 PPI: blocks binding of human ABHD5 to perilipin-5; inhibition, % at 4 µM; Split G. princeps luciferase complementation, luminescence, 4 h; 360,000 compounds, 0.78% hits;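 active means inhibition above the mean inhibition across every tested compound plus 3 SD, cut at about 22% in these data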;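 further: 0% = DMSO only wells and the 100% control is not disclosed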
# UHRF1 ctr MBD2: counter-screen for MBD2 inhibitors: human UHRF1 methylated DNA binding inhibitors. shares compounds with MBD2 DNA inh. UHRF1 binding to methylated oligonucleotide, TR-FRET. inhibition, % at 4.4 µM. 1,000 compounds, 25% hits;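 further: UHRF1 SRA domain binding a labeled hemimethylated CpG hairpin DNA; 0% = vehicle only and 100% = reference inhibitor with vehicle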
# MBD2 confirm: MBD2-DBD methyl-DNA binding inhibition, TR-FRET confirmation; shares compounds with MBD2 DNA inh; TR-FRET MBD2-DBD binding to methylated oligonucleotide; inhibition, % at 4.4 µM; 1,000 compounds, 26% hits; AID 720531; in the data active means inhibition above about 14%
# * marks the source's active call; other numbers are inactive results; . = no result given; ! = repeats disagree. An excerpt weighted towards active compounds, which were near 2.5% of everything screened. Unless noted, no stated cut-off is given here; in the data, active means inhibition above about 21%; inactive means the rest.
SMILES,UHRF1 binding,Beta2AR agonist,MBD2 DNA inh,Arrestin-AP2 inh,Rin1-Abl PPI inh,ABHD5 PLIN5 PPI,UHRF1 ctr MBD2,MBD2 confirm
CN(C)CCN1CCN(C2CN(Cc3cn(Cc4ccccc4)nn3)S(=O)(=O)C2)CC1 (stereo not drawn),20.4,.,14.8*,.,.,4.4,6.1,7.9
O=C(O)c1ccc(-n2cccc2/C=C2/NC(=O)N(c3cccc(Cl)c3)C2=O)cc1,81.0*,-68.4,38.8*,-4.2,1.0,5.3,78.2*,49.1*
Cc1cc(/C=C2\SC(=O)NC2=O)c(C)n1-c1ccc(N(C)C)cc1,38.9*,8.6,16.5*,-0.3,-1.0,0.9,8.0,3.2
O=C(CCCN1C(=O)/C(=C/c2ccco2)SC1=S)Nc1ccccc1C(=O)O,81.7*,-0.3,26.7*,29.5,-1.6,4.3,51.7*,15.8*
Cc1ccc(S(=O)(=O)N2CCOCC2)cc1C(=O)OCC(=O)NCc1ccc2c(c1)OCO2,33.0*,-0.4,16.5*,-10.2,-0.4,1.9,5.9,2.5
COc1ccc2c(=O)c3c(=O)n(-c4ccccc4)c(-c4ccc(C)cc4)nc3oc2c1,10.9,-8.3,19.1*,-10.2,-1.6,-3.2,18.1,67.5*
COCCCNC(=O)c1cc2c(=O)n3cccc(C)c3nc2n(C(C)C)c1=N,21.6*,-17.8,13.6*,1.1,-4.4,0.7,3.2,2.3
Cc1cccc(CN2CCN(C3CN(Cc4cn(Cc5ccc(Cl)cc5)nn4)S(=O)(=O)C3)CC2)c1 (stereo not drawn),15.1,.,13.2*,.,.,7.2,5.7,5.1
O=C(NCCc1ccccc1)c1cc2sccc2n1Cc1ccccc1,3.7,1.2,-6.6,2.5,1.2,-10.0,.,.
CC(C)Cn1c(N)c(C(=O)COC(=O)c2cccc(Cl)c2)c(=O)n(C)c1=O,2.1,-0.3,5.1,6.3,1.5,2.0,.,.
COc1ccc(OC)c(NC(=O)CSc2nnc(CNC(=O)c3ccco3)o2)c1,8.1,3.4,-2.7,3.5,-3.9,-5.4,.,.
COc1ccc(OC)c2nc3c(C(=O)NCCN(C)C)cccc3nc12,56.5*,7.4,52.9*,24.2,-13.7,-1.6,70.6*,63.0*
CCC(=O)N1Cc2cc(C(=O)NCC(F)(F)F)nc(-c3cccc(-c4cncnc4)c3)c2[C@H]1CCO,25.6*,.,13.7*,.,.,4.9,1.7,3.0
C=C(C)C(=O)Nc1cccc(C2=NOC3(C2)C[C@@H](C(N)=O)N(C(=O)/C=C/C=C/C)C3)c1 (stereo partly drawn),78.7*,5.5,47.5*,8.6,3.8,1.8,87.6*,59.7*
O=C(COC(=O)c1cncc(Br)c1)NCc1ccco1,43.8*,1.1,13.7*,-4.3,2.5,6.7,26.3*,13.9*
CCOC(=O)Cn1nnnc1CN(Cc1ccc(OC)cc1)Cc1cc2cc(C)ccc2[nH]c1=O,3.3,38.6,5.2,-3.1,-0.7,2.7,.,.
CC(=O)C1C(c2ccc(F)c(F)c2)NC(=O)NC1(O)C(F)(F)F (stereo not drawn),3.2,3.3,24.4*,26.1,3.4,9.2,5.3,0.3
Cc1[nH]c(=O)[nH]c(=O)c1S(=O)(=O)Nc1ccc(S(N)(=O)=O)cc1,4.8,3.0,-3.6,19.7,1.4,-3.0,.,.
CCN(CC)CCCNc1nc2ccccc2c2[nH]c3ccc(OC)cc3c12,84.7*,7.6,91.5*,11.1,1.0,-1.5,95.5*,109.0*
COC(=O)[C@]12C[C@H](CC(=O)N3CCOCC3)C(=O)N(Cc3ccco3)C1=C[C@H](C(C)C)O[C@@H]2C1CC1,-0.5,.,-6.5,.,.,.,.,.
CCOc1ccc(NC(=O)CN(C)C(=O)C2CSC3(C)CCC(=O)N23)cc1OCC (stereo not drawn),0.8,0.2,-5.4,0.8,0.8,-0.2,.,.
O=C(NC1CCCCC1)N(CCO)Cc1cc2cc3c(cc2[nH]c1=O)OCCO3,-2.2,-2.9,-1.6,8.3,4.6,0.3,.,.
C[C@H]1[C@H](c2ccccc2)OC(O)([C@H](Cc2ccccc2)NC(=O)OC(C)(C)C)CN1C (stereo partly drawn),1.5,.,6.3,.,.,.,.,.
COCCn1c(CCC(=O)O)ccc1-c1cccs1,-0.2,7.5,0.2,12.4,-0.3,7.1,.,.
O=[N+]([O-])c1ccccc1C=Nn1c(-c2cc(-c3ccccc3)n[nH]2)n[nH]c1=S,3.0,.,-0.3,.,.,.,.,.
SMILES,UHRF1 binding,Beta2AR agonist,MBD2 DNA inh,Arrestin-AP2 inh,Rin1-Abl PPI inh,ABHD5 PLIN5 PPI,UHRF1 ctr MBD2,MBD2 confirm
O=c1[nH]c(NNC(=S)NCc2ccccc2)nc2c1C1(CCCCC1)Cc1ccccc1-2,-1.8,5.3,1.2,-2.7,2.9,-10.2,.,.
CCOc1ccc(N2CC(C(=O)Nc3nnc(Cc4ccc(OC)cc4)s3)CC2=O)cc1 (stereo not drawn),64.9*,7.9,33.3*,31.7,0.3,0.2,6.7,3.8
O=C(O)/C=C/c1ccccc1[N+](=O)[O-],-0.6,-7.3,3.9,-0.9,-2.8,-3.6,.,.
CCCCCn1cnc2c(sc3nc4c(cc32)CSC(C)(C)C4)c1=O,0.7,-13.4,2.6,28.6,1.7,-1.3,.,.
COc1ccc(C(=O)N(CC(=O)NC(C)(C)C)c2ccc3c(c2)OCCO3)cc1OC,20.1,4.7,16.4*,-2.6,1.8,5.2,7.4,4.3
CC(Sc1nnc(CN2CCCC2)n1Cc1ccccc1)C(=O)Nc1ccccc1 (stereo not drawn),2.0,-5.0,34.1*,32.0,0.2,-0.4,7.4,1.9
Cc1c(NS(=O)(=O)c2cc(C(=O)NCC3CCCO3)cc(Cl)c2Cl)c(=O)n(-c2ccccc2)n1C (stereo not drawn),-0.2,4.7,2.2,-10.2,-1.0,2.3,.,.
O=C(Nc1ccc(Br)cc1)OC1CC2CC1[C@H]1CCCCN1[C@H]2Cc1ccccc1 (stereo partly drawn),0.2,.,-1.5,.,.,.,.,.
CCOc1ccccc1NC(=O)/C(C#N)=C/c1c(C)nn(-c2ccc(F)cc2)c1Cl,16.1,3.5,5.8,0.6,0.1,2.2,.,.
N#CCC[C@H]1CC[C@]2(CCCN(S(=O)(=O)c3ccccc3)C2)O1,3.3,.,9.1,.,.,.,.,.
CC(C)c1cc(C(C)C)c(S(=O)(=O)N2CCC(C(=O)NCC3COCCO3)CC2)c(C(C)C)c1 (stereo not drawn),-1.8,.,0.5,.,.,.,.,.
COc1cc(C(O)CO)ccc1O (stereo not drawn),1.3,-2.7,7.8,1.5,0.4,3.6,.,.
Cc1c(C(=O)OCC(=O)c2c(N)n(CC(C)C)c(=O)n(C)c2=O)oc2ccccc12,-1.6,6.1,-4.1,-15.5,-3.9,-0.2,.,.
COc1ccc2c(c1)CCCN2C(=O)C1CCCN(S(=O)(=O)c2ccccc2)C1 (stereo not drawn),0.5,.,1.8,.,.,.,.,.
O=C(/C=C/c1cccc(Cl)c1)NNC(=O)c1ccncc1,1.0,-2.0,14.3*,21.9,0.5,-4.2,3.4,1.4
Cc1ccc(CN[C@@H]2CC[C@@]34CCCN3C(=O)CCC[C@H]4C2)cc1,-1.8,.,-5.7,.,.,.,.,.
